Source: PubChem BioAssay (several laboratories)
Rows were chosen to be rich in hits. Some 0.99% of all compounds tested hit in one or more screens of this group.
GSK3 alpha inh – blocks human GSK-3 alpha kinase; P49840; ADP-Glo luminescence, 60 min; inhibition, % at 10 µM; actives 0.1% (n = 320,000); AID 2650;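 active = more than half of replicates show inhibition above 20%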;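 note: GST-tagged GSK-3 alpha with peptide substrate and 25 µM ATP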
Target sequence (P49840 whole entry, looked up): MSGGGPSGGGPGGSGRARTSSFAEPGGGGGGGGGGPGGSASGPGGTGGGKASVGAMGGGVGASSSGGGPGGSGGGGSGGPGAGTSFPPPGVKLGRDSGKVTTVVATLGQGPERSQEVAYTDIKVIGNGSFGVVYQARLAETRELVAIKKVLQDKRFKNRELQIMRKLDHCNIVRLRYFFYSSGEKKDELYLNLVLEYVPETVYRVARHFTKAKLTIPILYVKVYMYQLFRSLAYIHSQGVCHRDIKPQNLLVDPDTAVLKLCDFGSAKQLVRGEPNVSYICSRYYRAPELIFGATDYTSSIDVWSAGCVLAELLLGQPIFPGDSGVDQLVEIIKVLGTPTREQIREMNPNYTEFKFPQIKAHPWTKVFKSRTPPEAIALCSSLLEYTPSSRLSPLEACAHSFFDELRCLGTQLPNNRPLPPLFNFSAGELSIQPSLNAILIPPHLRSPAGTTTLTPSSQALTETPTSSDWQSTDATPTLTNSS
Dyrk1A ADPGlo – blocks rat Dyrk1A kinase activity; ADP-Glo luminescence, NFATc1 peptide; inhibition, % at 12.5 µM; actives 0.43% (n = 310,000); AID 504441; in the data active = inhibition above about 50%
Rin1 Abl inh – human Rin1-Abl interaction inhibition. inhibition, % at 7.35 µM. TR-FRET Rin1/Abl binding, biochemical. actives 0.4% (n = 360,000). P00519+Q13671; in the data active = inhibition above about 5%, passing the limit was not always enough
GSK3beta inhib – inhibitors of human GSK3beta kinase | GST-GSK3beta kinase, ADP-Glo luminescence, 60 min; stronger effect = lower value | activity score (negative = inhibition), % at 10 µM | actives 0.038% (n = 300,000) | AID 2097;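 active = more than half of replicate wells score below -50%, meaning over 50% inhibition versus plate controls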
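Test system – GST-tagged human GSK3beta kinase, cell-free · Incubation – 60 min enzyme reaction, room temperature · Signal – ADP-Glo luminescence · Also added – peptide substrate and ATP at 25 µM · Controls – DMSO neutral wells and GW8510 at 20 µM as positive · Buffer or medium – Tris/MgCl2 kinase buffer · Measure – Luminescence-derived activity versus plate DMSO and GW8510 wells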
Arrestin-AP2 inh – blocks beta-arrestin peptide binding to AP2 adaptin | FITC-arrestin peptide / GST-AP2 beads, flow cytometry; AP2 beta2 appendage carries R879A mutation | inhibition, % at 10 µM | actives 0.31% (n = 340,000) | AID 504490;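 active = inhibition above a set limit, near 3 SD of compounds lacking own fluorescence, cut at about 54% in these data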
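Test system: GST-tagged AP2 beta2-adaptin appendage (R879A) on 4 µm glutathione beads; also added: fluorescein-tagged arrestin peptide at 50 nM final; timing: 12 min plus 1 h, RT; signal: flow cytometry, FL1 (488/535 nm); read-out: percent drop in bead-associated FITC signal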
STK33 kinase inh – human STK33 kinase inhibition. Q9BYT3. purified STK33, MBP phosphorylation, ADP-Glo luminescence. actives 0.073% (n = 320,000). AID 2661. inhibition, % at 10 µM;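 active = inhibition at or above 25%, using the most active replicate where run in duplicate; inactive = inhibition below 25%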
Arr AP2 CP1 – inhibitors of human beta-arrestin and AP2 interaction | shares compounds with Arrestin-AP2 inh | GST-AP2 beads, FITC arrestin peptide binding, flow cytometry; GST-fused beta2-adaptin appendage, R879A mutant | inhibition, % at 10 µM | actives 2% (n = 1,300) | AID 504908;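 active = inhibition above a set limit, roughly 3 SD of non-fluorescent compound noise, cut at about 38% in these data; inactive = inhibition at or below that limit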;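 note: loss of bead fluorescence from 50 nM FITC arrestin peptide bound to appendage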
GST GSH counter – GST-GSH bead binding interference, counter-screen; shares compounds with Arrestin-AP2 inh; GST-fluorescein binding to GSH beads, fluorescence; inhibition, % at 10 µM; actives 2% (n = 1,300); AID 588338;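 active = inhibition above 50%, about 3 SD of the inhibition seen with non-fluorescent compounds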;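 note: fluorescein maleimide labelled GST captured on 4 micron glutathione beads; higher means more loss of bead fluorescence from quenching or blocked binding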
Hits are given with their value; n = inactive; x = not tested or not shown.

SMILES | GSK3 alpha inh | Dyrk1A ADPGlo | Rin1 Abl inh | GSK3beta inhib | Arrestin-AP2 inh | STK33 kinase inh | Arr AP2 CP1 | GST GSH counter
O=C(Nc1cc(-c2nc3ccccc3s2)ccc1Cl)c1ccc2c(c1)OCO2 | n | n | n | n | n | n | x | x
O=C(N/N=C/c1cccc([N+](=O)[O-])c1)c1cc2ccccc2o1 | n | n | n | n | 106.6 | n | n | n
CC(C)c1ccc(NC(=O)c2ccccc2NC(=O)C2CC=CCC2C(=O)O)cc1 (configuration not stated) | x | n | n | n | n | n | x | x
CCOC(=O)N1CCN(S(=O)(=O)c2ccc(Cl)cc2)CC1 | n | n | n | n | 66 | n | n | n
Cc1cc(C(=O)NC(C)C2CCCO2)c(C)o1 (configuration not stated) | n | x | n | n | n | n | x | x
COc1ccc(CN2CCN(C(=O)c3ccc(S(=O)(=O)NCc4ccco4)cc3)CC2)cc1F | x | n | n | x | n | x | n | n
COc1cc(-c2ccc3cc(OC)c(OC)c(OC)c3c2)cc(OC)c1OC | x | x | n | x | x | x | x | x
CC(C)c1ccc(NC(=O)c2ccccc2NC(=O)C2CCCCC2C(=O)O)cc1 (configuration not stated) | n | n | n | n | 54.0 | n | n | n
COc1ccccc1N1CC(C(=O)Nc2nnc(SCC(=O)N3CCOCC3)s2)CC1=O (configuration not stated) | n | n | n | n | n | n | x | x
CCOc1ccccc1OCCC(=O)Nc1ccc2c(c1)OCO2 | n | n | n | x | n | n | n | n
CCc1nc2ccc(C(=O)NCCCN(C)C)cn2c1N(C)CCCc1ccccc1 | x | x | n | x | x | x | x | x
CCc1ccc(CN(C(=O)c2ccco2)C2CCS(=O)(=O)C2)cc1 (configuration not stated) | n | n | n | n | 67 | n | n | n
CCc1ccc(CN2CCC(Oc3ccc(C(=O)N4CCCC4)cc3)CC2)cc1 | n | n | n | n | n | n | x | x
Cc1ccc(C(c2cc(Br)ccc2O)N2CCSCC2)cc1 (configuration not stated) | n | n | n | n | n | n | x | x
O=C(CCNC(=O)C1CCN(S(=O)(=O)c2ccc(F)cc2)CC1)Nc1nccs1 | n | n | n | n | n | n | x | x
Cc1ccc(OCCC(=O)Nc2ccc3c(c2)OCCCO3)cc1 | n | x | n | x | n | n | n | n
COc1ccc(-c2noc(-c3csc([C@@H]4O[C@H](CO)[C@H](O)[C@H](O)[C@H]4O)n3)n2)cc1OC | x | x | n | x | x | x | x | x
Cc1ccc(S(=O)(=O)N2CCCCC2)cc1NC(=O)CNC(C)c1ccc(Cl)c(Cl)c1 (configuration not stated) | n | x | n | x | n | n | x | x
COc1ccc(N2CCN(C(=O)c3ccc(S(=O)(=O)NCc4ccco4)cc3)CC2)cc1 | n | x | n | x | n | n | n | n
COc1ccc(CNC(=O)c2nn(-c3ccccc3)cc2OC)cc1 | n | n | n | n | n | n | x | x
CC(CC(=O)N(CCC1=CCCCC1)c1c(N)n(Cc2ccccc2)c(=O)[nH]c1=O)c1ccccc1 (configuration not stated) | n | n | n | n | 67.6 | n | n | n
COc1ccc(C(O)P(=O)(O)CCc2ccccc2)cc1 (configuration not stated) | n | n | n | n | 62 | n | n | n
CC(C)CN1CCC(=O)N(CCOc2ccccc2)CC1 | n | n | n | n | 56.9 | n | n | n
CCC(=O)NC1=C(Cl)C(=O)C(NC(=O)CC)=C(Cl)C1=O | x | x | n | x | 66 | x | 61 | n
CCOc1ccccc1NC(=O)c1ccc(F)c(S(=O)(=O)N2CCC3(CC2)OCCO3)c1 | n | n | n | n | 60.8 | n | n | n
SMILES | GSK3 alpha inh | Dyrk1A ADPGlo | Rin1 Abl inh | GSK3beta inhib | Arrestin-AP2 inh | STK33 kinase inh | Arr AP2 CP1 | GST GSH counter
CCOc1ccc(/C=N/NC(=O)C(=O)NCc2ccco2)cc1 | n | n | n | n | 102 | n | n | n
CC(=O)/C(=N\Nc1cccc(Cl)c1)Sc1nnc(-c2ccccc2)n1-c1ccccc1 | n | n | n | n | 105 | n | n | n
CC1(C(=O)O)CCCN(C(=O)C2(c3ccc(Cl)cc3)CCCC2)C1 (configuration not stated) | x | x | n | x | x | x | x | x
CC1CN(C(=O)COC(=O)Cc2ccc(Cl)cc2)CC(C)O1 (configuration not stated) | n | n | n | x | n | n | x | x
Cc1cc(OCC(=O)NCCCN2CCOCC2)c2c(C)c(C)c(=O)oc2c1 | n | n | n | n | n | n | x | x
O=c1cc(CO)occ1OCc1cccc(F)c1 | n | n | n | n | n | n | x | x
COc1cc(/C=C/C(=O)O)cc(S(=O)(=O)Nc2ccc(S(=O)(=O)N3CCCCC3)cc2)c1OC | x | n | n | x | n | x | x | x
CCC(C(=O)NCc1ccco1)N(Cc1cccs1)C(=O)CNS(=O)(=O)c1ccccc1 (configuration not stated) | n | n | n | n | 54.7 | n | n | n
COc1ccc(OC)c(NC(=O)c2ccc(CN(c3cc(Cl)ccc3C)S(=O)(=O)c3ccccc3)cc2)c1 | n | n | n | n | 82 | n | n | n
Cc1ccccc1CN1CCN(C(=O)c2ccc(S(=O)(=O)NCc3ccco3)cc2)CC1 | n | n | n | x | n | n | n | n
CCSc1nnc(NC(=O)C2C3CCC(C3)C2C(=O)O)s1 (configuration not stated) | n | n | n | n | 60.4 | n | n | n
COc1ccc(C)cc1NC(=O)Nc1cnccn1 | n | n | n | n | n | n | n | n
Cc1c(N(C(=O)c2cnccn2)C2(C(=O)NC3CCCC3)CCCCC2)c(=O)n(-c2ccccc2)n1C | n | n | n | n | 55.8 | n | n | n
COc1ccc(OC)c(NC(=O)c2cccc(S(=O)(=O)N(Cc3ccccc3)c3ccccc3OC)c2)c1 | n | n | n | n | n | n | x | x
COc1cc(C=Cc2nnc3c4ccccc4cnn23)cc(OC)c1OC | x | x | n | x | x | x | x | x
O=c1c(O)c(-c2ccccc2)oc2cc(O)ccc12 | x | x | n | x | x | x | x | x
CC(=O)c1ccc(OCCCC(=O)Nc2ccc3c(c2)OCCO3)cc1 | n | x | n | x | n | n | n | n
COc1ccc(NC(=O)Nc2cnccn2)c(OC)c1 | n | n | n | n | n | n | n | n
O=C(CCn1ccc2ccccc21)Nc1ccc(N2CCOCC2)cc1 | n | n | n | n | n | n | x | x
